This is a sample that favours compounds with a hit; in the whole collection about 1.8% have one here.
M5 ag: CHRM5 agonism in calcium assay. P08912. CHO-K1 hM5 cells, Fluo-8 calcium fluorescence; 0% DMSO wells, 100% maximal acetylcholine response. activation, % at 3 µM. 0.19% of 360,000 active;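 active = activation above the run's mean over test compounds plus 3 SD, cut at about 23% in these data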;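 also: signal is peak over basal fluorescence ratio across the kinetic read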
CHRM4 PAM: CHRM4 positive allosteric modulation | P08173 | CHO-K1 hM4/Gqi5, Fluo-8 calcium fluorescence, ACh EC20; 0% = ACh EC20, 100% = maximal ACh | activation, % at 3 µM | 0.4% of 360,000 active | AID 624126;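 active = activation above its plate's cutoff, the mean activation of sample wells plus 3 SD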
Target sequence (P08173 whole entry, looked up): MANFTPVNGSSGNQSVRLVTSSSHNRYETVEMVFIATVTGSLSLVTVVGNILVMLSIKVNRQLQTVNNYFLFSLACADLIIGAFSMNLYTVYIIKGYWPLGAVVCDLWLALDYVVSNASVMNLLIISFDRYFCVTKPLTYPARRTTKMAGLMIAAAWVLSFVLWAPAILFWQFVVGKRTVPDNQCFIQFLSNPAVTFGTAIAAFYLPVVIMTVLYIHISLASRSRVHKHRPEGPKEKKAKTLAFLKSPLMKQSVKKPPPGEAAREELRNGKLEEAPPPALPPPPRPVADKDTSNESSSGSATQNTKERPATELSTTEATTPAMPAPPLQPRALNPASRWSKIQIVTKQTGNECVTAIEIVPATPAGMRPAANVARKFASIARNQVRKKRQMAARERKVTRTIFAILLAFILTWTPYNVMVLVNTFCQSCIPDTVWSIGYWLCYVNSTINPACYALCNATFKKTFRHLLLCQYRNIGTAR
CHRM5 PAM: positive allosteric modulators of human muscarinic M5 receptor. CHO-K1 hM5, Fluo-8 calcium, ACh EC20 PAM; 0% = ACh EC20, 100% = ACh EC100. activation, % at 3 µM. 0.3% of 360,000 active;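 active = activation above the run cutoff, the mean activation of all test compounds plus 3 SD, cut at about 18% in these data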
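system = human M5 receptor in CHO-K1 cells | reagent = EC20 acetylcholine as agonist stimulus | compound dosing = single-point, 3 µM nominal | incubation = Fluo-8 loading 80 min at 37 °C plus 30 min room temperature | detection = Fluo-8 calcium dye fluorescence, kinetic read | benchmarks = low control EC20 acetylcholine (0%), high control EC100 acetylcholine (100%)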
M4 ag: CHRM4 agonism in calcium assay; activation, % at 3 µM; 0.14% of 360,000 active; P08173; AID 624127; CHO-K1 hM4/Gqi5, Fluo-8 calcium fluorescence; vehicle 0%, full acetylcholine response 100%;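 active = activation above the run mean over all test wells plus 3 SD, cut at about 32% in these data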;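 also: peak over basal fluorescence ratio per well then scaled between controls; 0% = DMSO wells and 100% = acetylcholine at EC100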
M4 antag: antagonists of human muscarinic M4 receptor (CHRM4) | CHO-hM4 cells, ACh EC80, Fluo-8 calcium fluorescence | inhibition, % at 3 µM | 0.73% of 360,000 active;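 active = inhibition above its plate's cutoff, the mean inhibition of sample wells plus 3 SD, cut at about 27% in these data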;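 also: 0% = acetylcholine EC80 with DMSO and 100% = DMSO without agonist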
M5 antag: blocks acetylcholine activation of human M5 receptor. P08912. CHO-hM5 cells, Fluo-8 calcium fluorescence, ACh EC80. inhibition, % at 3 µM. 0.59% of 360,000 active. AID 624040;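 active = inhibition above a per-plate cutoff, the mean of that plate's test compounds plus 3 SD, cut at about 27% in these data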;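 also: 0% = acetylcholine EC80 with DMSO and 100% = DMSO without agonist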
* hit, by the source's call.

SMILES | M5 ag | CHRM4 PAM | CHRM5 PAM | M4 ag | M4 antag | M5 antag
CCCOC(=O)c1ccc(Oc2coc3c(CN(CC)CC)c(O)ccc3c2=O)cc1 | -9.5 | -19.5 | -9.1 | 1.9 | 93.3* | -9.6
CCN(c1ccccc1)S(=O)(=O)c1ccc2c(c1)CC(C)N2C(=O)C1CC1 (stereo unspecified) | 0.3 | -7.5 | -9.3 | 16.4 | 8.5 | 26.9*
O=[N+]([O-])c1cc(C(F)(F)F)cc([N+](=O)[O-])c1NCCNC(=S)Nc1cccc(F)c1 | 12.0 | -31.0 | -25.6 | 18.4 | 16.0 | 28.0*
COC(=O)c1cc(Oc2ccc(C(=O)OC)cc2N)cc(C(=O)OC)c1 | 0.2 | 19.6* | -13.7 | 0.7 | -1.9 | -8.9
O=C(Nc1ccc(-c2ccco2)cc1)C1CCCN(Cc2ccco2)C1 (stereo unspecified) | -2.3 | -0.8 | -4.2 | 2.0 | 9.2 | 5.2
COc1ccc(C2CC3(CC(C)(C)NC(=S)N3)Oc3cc(O)cc(C)c32)cc1 (stereo unspecified) | -0.1 | -2.5 | -6.7 | 2.0 | -5.6 | 9.5
CCC(c1nnnn1-c1ccc2c(c1)OCCO2)N1CCN(Cc2c(F)cccc2Cl)CC1 (stereo unspecified) | -2.4 | -0.8 | -5.0 | 3.7 | 5.8 | -2.0
O=S1(=O)N=C(Nc2ccc(O)cc2)c2ccccc21 | 5.2 | 6.1 | 21.2* | 1.0 | -5.8 | -7.8
CCCCCCCC[n+]1cccc(C(=O)N(CC)CC)c1 | -8.2 | -8.7 | -1.0 | 0.7 | -1.2 | -0.8
O=C(NNC(=O)c1cccc2ccccc12)c1ccc(-c2ccccc2)cc1 | -1.5 | -8.8 | -15.9 | 19.9 | -6.9 | 6.3
CCS(=O)(=O)N1CCN(C(=O)c2cccc3ccccc23)CC1 | 0.6 | -0.3 | 2.9 | 1.2 | -3.3 | 8.6
Cc1c(NC(=O)Nc2cc(Cl)ccc2Cl)c(=O)n(-c2ccccc2)n1C | -6.1 | -0.7 | -8.5 | 0.3 | 8.9 | 29.0*
CCOc1cc(/C=N/NC(=O)Cc2ccc(C(F)(F)F)cc2[N+](=O)[O-])c(Br)cc1OC | 0.7 | 9.1 | 21.9* | 0.2 | -14.4 | -8.3
CC1(C)Cc2c(c(N3CCOCC3)nc3sc(C(=O)Nc4cccc(Cl)c4)c(N)c23)CO1 | -0.8 | 17.8* | 13.4 | 2.2 | -4.8 | -11.8
CCOC(=O)C1CCN(S(=O)(=O)c2cn(C)c(=O)n(C)c2=O)CC1 | -1.1 | -12.6 | -10.9 | 0.6 | 32.0* | 10.3
C/C(=N\NC(=O)c1ccc(NS(=O)(=O)c2cccs2)cc1)c1cccs1 | 4.2 | -1.8 | 3.2 | 0.3 | 1.1 | 9.2
Cc1sc2nc(CN3CCOCC3)nc(N3CCOCC3)c2c1C | -1.8 | 8.1 | -2.5 | 0.0 | 3.0 | -3.0
CCOc1ccc(/C=N\NC(=O)CC(=O)NCCc2ccccc2)cc1 | -3.5 | -3.1 | 5.9 | 0.5 | 4.6 | -1.4
COc1ccc(C(=O)NC2CC(C)(C)NC(C)(C)C2)cc1S(=O)(=O)N1CCOCC1 | 1.1 | 5.9 | -6.6 | 0.5 | -13.5 | 2.0
O=S(=O)(c1ccc(NC(=S)Nc2ccccc2)cc1)N1CCOCC1 | -3.1 | 29.1* | 24.4* | 1.3 | -11.9 | -1.2
O=C(COC(=O)c1ccc(F)cc1Cl)NC1CC1 | 0.2 | 4.6 | 2.4 | 0.1 | -2.2 | 2.3
Cc1cc2c(c(=O)n1Cc1ccco1)C(c1cccnc1)C(C#N)=C(N)O2 (stereo unspecified) | 3.6 | 29.9* | -5.8 | 0.1 | 12.5 | 0.9
CC(=O)N1CCN(Cc2nc3cc(NC(=O)c4ccccc4)ccc3n2C)CC1 | -2.3 | 5.5 | 0.2 | 0.8 | -3.3 | 5.7
CC(C)(C)n1nnnc1C(c1ccnc2ccccc12)N1CCN(C/C=C/c2ccccc2)CC1 (stereo unspecified) | -7.3 | -2.2 | -15.7 | 2.5 | 0.4 | 6.5
Nc1c(C(=O)O)sc2nc(-c3ccccc3)cc(-c3ccc(F)cc3)c12 | 5.7 | 7.2 | 20.6* | -0.2 | -13.3 | -10.4
O=C(N/N=C/c1ccncc1)c1nc(-c2ccccc2)n2c1CCCCC2 | -3.7 | -1.2 | -5.2 | 2.1 | 28.7* | 9.7

High-throughput results from PubChem BioAssay.
